Calls of active or inactive are those of the source. No cut-off for these calls is given here. Some results are limits rather than exact numbers.

The test system of series [1] is Splenocyte. The series can be described thus: Immunosuppressive activity in BALB/c mouse splenocytes assessed as inhibition of LPS-stimulated B-cell proliferation by measuring [3H]-thymidine uptake preincubated for 48 hrs followed by LPS stimulation and [3H]-thymidine addition for 8 hrs measured after 48 hrs by beta-scintillation counting analysis. It is filed as functional, cell-based. In short, it runs like this:
(§1)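 Female BALB/c splenocytes (5×10^5 cells), triplicate, with or without compound, stimulated with Con A 5 μg/ml (T cells) or LPS (E. coli 055:B5) 10 μg/ml (B cells). Culture 48 h at 37 °C, 5% CO2. Pulsed 8 h with 0.5 μCi/well [3H]thymidine, harvested to glass fiber filters, beta scintillation counted. IC50 from log(inhibitor) vs normalized response non-linear fit.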

Series [2] has as its system Splenocyte. The experiment in a line: Immunosuppressive activity in BALB/c mouse splenocytes assessed as inhibition of concanavalin A stimulated T-cell proliferation by measuring [3H]-thymidine uptake preincubated for 48 hrs followed by concanavalin A stimulation and [3H]-thymidine addition for 8 hrs measured after 48 hrs by beta-scintillation counting analysis. It counts as functional, cell-based. In outline:
as §1

The nature of series [3]: Cytotoxicity against BALB/c mouse splenocytes after 48 hrs by CCK-8 assay. It counts as cell-based, Splenocyte. In short, it runs like this:
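Fresh female BALB/c splenocytes (1×10^6 cells), RBC-depleted with ammonium chloride, cultured in triplicate in RPMI 1640/10% FBS with penicillin/streptomycin at 37 °C, 5% CO2 for 48 h with or without compound (DMSO stock diluted in medium). CCK-8 added, 6-8 h further incubation, absorbance 450 nm (570 nm calibration). CC50 from log(inhibitor) vs normalized response non-linear fit.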

The test system of series [4] is Splenocyte. The series can be described thus: Immunosuppressive activity in BALB/c mouse splenocytes assessed as inhibition of concanavalin A stimulated T-cell proliferation by measuring [3H]-thymidine uptake at 50 uM preincubated for 48 hrs followed by concanavalin A stimulation and [3H]-thymidine addition for 8 hrs measured after 48 hrs by beta-scintillation counting analysis. It counts as functional, cell-based. In outline:
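Female BALB/c splenocytes (5×10^5 cells), triplicate, compound at 50 μM, Con A 5 μg/ml stimulation, 48 h at 37 °C, 5% CO2. Pulsed 8 h with 0.5 μCi/well [3H]thymidine, harvested to glass fiber filters, counted by beta scintillation.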

`O=[N+]([O-])c1ccc(-c2noc(Cc3c[nH]c4ccccc34)n2)cc1`: the IC50 in the series on Splenocyte [1] and in the series on Splenocyte [2] was > 50 µM each time. Besides, in series [3], the CC50 (in general, the concentration that lowers cell viability or growth by half) at 48 h is > 50 µM.
Regarding `CCCCCCc1ccc(-c2nc(-c3cc(OC)c(OC)c(OC)c3)no2)cc1`, the IC50 (commonly the concentration needed to halve the response being measured) in the series with Splenocyte [1] is 22.9 µM; in the series with Splenocyte [2], 23.8 µM. The compound also returned a CC50 at 48 h in series [3] of 25 µM.
The matching figures for `c1ccc(-c2noc(Cc3c[nH]c4ccccc34)n2)cc1`: > 50 µM, > 50 µM and > 50 µM.
With `COc1ccc(OC)c(-c2nc(Cc3c[nH]c4ccccc34)no2)c1`, the IC50 in the series with Splenocyte [1] was 8.4 µM; with Splenocyte [2] it was > 50 µM. Further, in series [3], the cytotoxic concentration (CC50) at 48 h was > 50 µM.
Take `COc1cc(-c2noc(C3CC4(C3)CC(F)(F)C4)n2)cc(OC)c1OC`: the results for the IC50 in the series with Splenocyte [1] and in the series on Splenocyte [2] were 5.6 µM and 5.2 µM, respectively. For the same compound, in series [3], the half-maximal cytotoxic concentration (CC50) at 48 h was determined as 28.5 µM.
With `N=C(N)NCCCCNc1noc(Cc2c[nH]c3ccccc23)n1`, in the series on Splenocyte [4], the inhibition result was “inactive”.
Consider `COc1cccc(-c2nc(Cc3c[nH]c4ccccc34)no2)c1`, for which the figures for the IC50 in the series on Splenocyte [1] and with Splenocyte [2] were 11.1 µM and 18.5 µM, respectively. The compound further gave a CC50 at 48 h in series [3] of 18.4 µM.
As for `COc1cc(-c2noc(C34CC5CC(CC(C5)C3)C4)n2)cc(OC)c1OC`, the figures for the IC50 with Splenocyte [1] and in the series with Splenocyte [2] were 18.8 µM and 2.7 µM, respectively. In addition, it took 26.5 µM to reach half-maximal cytotoxicity in series [3] (CC50 at 48 h).
Take `N=C(N)NCCCCCNc1noc(Cc2c[nH]c3ccccc23)n1`: the inhibition entry in the series on Splenocyte [4] is “inactive”.
Turning to `COc1cc(-c2noc(-c3cc(OC)c(OC)c(OC)c3)n2)cc(OC)c1OC`, the IC50 in the series on Splenocyte [1] was > 50 µM; with Splenocyte [2] it was 5.5 µM. For the same compound, the CC50 at 48 h in series [3] is > 50 µM.
In the case of `COc1ccc(-c2nc(Cc3c[nH]c4ccccc34)no2)cc1`, the IC50 with Splenocyte [1] and in the series with Splenocyte [2] was > 50 µM each time. Further, in series [3], the CC50 at 48 h is > 50 µM.
In the case of `COc1cc(-c2noc(C34CCC(NC(=O)OC(C)(C)C)(CC3)CC4)n2)cc(OC)c1OC`, the IC50 came out at 3.6 µM in the series on Splenocyte [1] and 2.5 µM with Splenocyte [2]. The compound further gave a CC50 at 48 h in series [3] of 12.7 µM.
With `COc1ccccc1-c1nc(Cc2c[nH]c3ccccc23)no1`, the half-maximal inhibitory concentration (IC50) stood at 11.1 µM in the series on Splenocyte [1] and 16.7 µM in the series on Splenocyte [2]. The compound also came in with a CC50 at 48 h in series [3] of 42.2 µM.
The matching figures for `COc1ccc(-c2nc(Cc3c[nH]c4ccccc34)no2)c(OC)c1`: 4.7 µM, 8.6 µM and 9.3 µM.
Taken in the same sequence, the figures for `COc1cc(-c2noc(-c3ccc(NC(=O)OC(C)(C)C)cc3)n2)cc(OC)c1OC` were 2.2 µM, 1.6 µM and 9.2 µM.
Regarding `CCc1ccc(-c2noc(Cc3c[nH]c4ccccc34)n2)cc1`, the IC50 was found to be 13.9 µM in the series with Splenocyte [1] and 7.5 µM in the series on Splenocyte [2]. In addition, the CC50 at 48 h in series [3] came to 24.4 µM.
Take `CCCCc1nc(Cc2c[nH]c3ccccc23)no1`: the IC50 with Splenocyte [1] and with Splenocyte [2] was > 50 µM each time. Besides, the CC50 at 48 h in series [3] is > 50 µM.
For `COc1ccc(Br)c(-c2nc(Cc3c[nH]c4ccccc34)no2)c1`, the IC50 with Splenocyte [1] amounted to 6.9 µM; in the series on Splenocyte [2] it was 13.3 µM. This compound gave a CC50 at 48 h in series [3] of 33.6 µM.
Taken in the same sequence, the figures for `Fc1ccccc1-c1nc(Cc2c[nH]c3ccccc23)no1` were > 50 µM, > 50 µM and > 50 µM.
For the compound `N=C(N)NCCNc1noc(Cc2c[nH]c3ccccc23)n1`, in the series with Splenocyte [4], the inhibition result was “inactive”.
As to `CCc1ccc(-c2nc(-c3cc(OC)c(OC)c(OC)c3)no2)cc1`, the half-inhibitory concentration (IC50) in the series on Splenocyte [1] and in the series with Splenocyte [2] was > 50 µM in each case. Besides, in series [3], the midpoint of cytotoxicity, the CC50 at 48 h, lay at 31.3 µM.
With `COc1cc(-c2noc(-c3ccccc3)n2)cc(OC)c1OC`, the IC50 in the series on Splenocyte [1] and with Splenocyte [2] was > 50 µM throughout. Further, the CC50 at 48 h in series [3] is > 50 µM.
In the case of `Clc1ccc(-c2noc(Cc3c[nH]c4ccccc34)n2)cc1`, the figures for the IC50 in the series on Splenocyte [1] and in the series on Splenocyte [2] were > 50 µM and 22.6 µM, respectively. Half-maximal cytotoxicity in series [3] (CC50 at 48 h) was put at 42.8 µM.
Turning to `COc1cc(-c2noc(Cc3c[nH]c4ccccc34)n2)cc(OC)c1OC`, the IC50 in the series with Splenocyte [1] was 2.8 µM; with Splenocyte [2] it was > 50 µM. Further, the CC50 at 48 h in series [3] was > 50 µM.
`COc1cc(C(=O)O/N=C(\N)Cc2c[nH]c3ccccc23)cc(OC)c1OC`: the results for the IC50 in the series on Splenocyte [1] and in the series with Splenocyte [2] were 6.8 µM and 11.9 µM, respectively. The half-maximal cytotoxic concentration (CC50) at 48 h in series [3] stood at 10.1 µM.
For `Fc1ccc(-c2noc(Cc3c[nH]c4ccccc34)n2)cc1`, the IC50 in the series on Splenocyte [1] is 13.6 µM; in the series on Splenocyte [2], 5.4 µM. In series [3], this compound gave a half-maximal cytotoxic concentration (CC50) at 48 h of 13.6 µM.
Regarding `CCCCc1ccc(-c2nc(Cc3c[nH]c4ccccc34)no2)cc1`, the IC50 with Splenocyte [1] amounted to 9.8 µM; with Splenocyte [2], 11.2 µM. The same compound showed a CC50 at 48 h in series [3] of 8.2 µM.
Taken in the same sequence, the figures for `COc1cc(-c2noc(C34CCC(N)(CC3)CC4)n2)cc(OC)c1OC` were 4.1 µM, 4.8 µM and 25.8 µM.
Taken in the same sequence, the figures for `COc1cc(OC)cc(-c2nc(Cc3c[nH]c4ccccc34)no2)c1` were 13.9 µM, > 50 µM and > 50 µM.
Taken in the same sequence, the figures for `CCCCc1ccc(-c2nc(-c3cc(OC)c(OC)c(OC)c3)no2)cc1` were 36.2 µM, > 50 µM and 21.2 µM.
With `COc1cc(/C(N)=N/OC(=O)Cc2c[nH]c3ccccc23)cc(OC)c1OC`, the results for the IC50 in the series with Splenocyte [1] and in the series on Splenocyte [2] were 10.4 µM and 19.5 µM, respectively. The CC50 at 48 h in series [3] came out at 37.3 µM.
As for `Fc1ccc(-c2nc(Cc3c[nH]c4ccccc34)no2)c(C(F)(F)F)c1`, the IC50 in the series with Splenocyte [1] came to 9.7 µM; in the series on Splenocyte [2], 15.7 µM. The compound also showed a CC50 at 48 h in series [3] of 40.6 µM.
Taken in the same sequence, the figures for `COc1cc(-c2noc(-c3cccc(N)c3)n2)cc(OC)c1OC` were 5.5 µM, 7 µM and 8.2 µM.
